# Experimental data as given in ChEMBL document CHEMBL4819117, “Probing cytochrome P450 (CYP) bioactivation with chloromethylindoline bioprecursors derived from the duocarmycin family of compounds” (Bioorg Med Chem, 2021).
# Tests used:
# CHO [1] = assay: Antiproliferative activity against wild type chinese hamster CHO cells deficit in CYPs assessed as inhibition of cell growth after 96 hrs by MTT assay; format: functional, cell-based; conditions: Cricetulus griseus
# Summary of the method: (§1)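 Cells kept as monolayers at 37 °C in 5% CO2: EJ-138 and RT112 in RPMI 1640 with 10% FBS, sodium pyruvate and 2 mM L-glutamine; CHO and CHO-1A1 in DMEM. Compounds were taken from DMSO stocks into medium over 0.001–100 μM, with final DMSO ≤0.1%. Exposure lasted 96 h, then MTT read-out. IC50 values are mean ± SD of at least three independent assays.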
# RT-112 = assay: Antiproliferative activity against human RT112 cells proficient in CYP1A1 assessed as inhibition of cell growth after 96 hrs by MTT assay; format: functional, cell-based; conditions: RT-112, 96 h; summary of the method: as §1
# EJ [2] = assay: Antiproliferative activity against human EJ138 cells deficit in CYPs assessed as inhibition of cell growth after 96 hrs by MTT assay; format: functional, cell-based; summary of the method: as §1
# CHO [3] = assay: Antiproliferative activity against chinese hamster CHO cells transfected with CYP1A1 assessed as inhibition of cell growth after 96 hrs by MTT assay; format: functional, cell-based; conditions: Cricetulus griseus; summary of the method: as §1
# [4] = Drug metabolism in Wistar rat liver microsomes assessed as CYP-mediated metabolite M16 formation at 0.5 to 23.5 uM prewarmed for 5 mins followed by NADPH addition and measured after 30 mins by HPLC-fluorescence detector analysis; format: ADME; conditions: 35 min, dose 0.5-23.5 µM
# Cytochrome P450 1A1 [5] = molecular target: T1, Cytochrome P450 1A1 (Homo sapiens, UniProt P04798); assay: Drug metabolism assessed as recombinant human CYP1A1-mediated metabolite M5 with m/z 355.1 formation at 50 uM incubated for 1 hr in presence of reconstituted protein system by LC-MS analysis; format: ADME; conditions: recombinant enzyme
# T1 sequence (P04798 whole entry): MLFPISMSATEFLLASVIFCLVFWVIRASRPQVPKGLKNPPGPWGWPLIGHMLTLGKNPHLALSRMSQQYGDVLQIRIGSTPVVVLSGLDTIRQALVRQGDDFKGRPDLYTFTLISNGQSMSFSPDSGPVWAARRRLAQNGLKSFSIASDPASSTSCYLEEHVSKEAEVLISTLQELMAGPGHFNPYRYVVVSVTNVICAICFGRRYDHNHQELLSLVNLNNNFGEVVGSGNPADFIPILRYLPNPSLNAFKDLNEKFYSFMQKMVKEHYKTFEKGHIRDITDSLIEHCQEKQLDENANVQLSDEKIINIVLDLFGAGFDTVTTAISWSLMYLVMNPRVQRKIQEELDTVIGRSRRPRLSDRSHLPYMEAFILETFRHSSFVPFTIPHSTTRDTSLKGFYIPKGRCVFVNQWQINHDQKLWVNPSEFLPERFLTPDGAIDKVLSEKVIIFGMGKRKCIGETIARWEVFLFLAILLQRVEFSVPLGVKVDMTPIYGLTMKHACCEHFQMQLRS
# Summary of the method: (§2)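 Substrate (50 μM) incubated at 37 °C with human recombinant CYP1A1 in a reconstituted system: NADPH cytochrome P450 reductase, freshly prepared DLPC (240 μM), 100 mM potassium phosphate pH 7.4. Reaction was started with NADPH (1 mM final) and aliquots quenched into dichloromethane over 60 min. Metabolites were profiled by HPLC with photodiode array and ESI⁺ quadrupole MS.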
# EJ [6] = assay: Potentiation factor, ratio of IC50 for antiproliferative activity against human EJ138 cells preincubated for 1 hr with CYP null bactosomes to IC50 for antiproliferative activity against human EJ138 cells preincubated for 1 hr with human CYP1B1 expressing bactosomes; format: functional
# Summary of the method: (§3)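 Potentiation factor = IC₅₀ in EJ138 given control (CYP null) bactosome extract ÷ IC₅₀ with the named CYP isoform extract. Extracts came from 1 h, 37 °C incubations of 50 μM compound with 20 pmol bactosomes plus 2 mM NADPH, 1 mM MgCl₂, Tris-HCl pH 7.4. Cells were exposed 96 h and read by MTT.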
# Cytochrome P450 [7] = assay: Drug metabolism in human liver microsomes assessed as CYP-mediated metabolite M16 formation at 0.5 to 23.5 uM prewarmed for 5 mins followed by NADPH addition and measured after 30 mins by HPLC-fluorescence detector analysis; format: ADME; conditions: 35 min, dose 0.5-23.5 µM
# Cytochrome P450 1A1 [8] = molecular target: T1, Cytochrome P450 1A1; assay: Drug metabolism assessed as human CYP1A1 expressed in bactosomes assessed as metabolite M2 with m/z 357.1 formation measured after 1 hr by LC-MS analysis; format: ADME; conditions: recombinant enzyme
# EJ [9] = assay: Potentiation factor, ratio of IC50 for antiproliferative activity against human EJ138 cells preincubated for 1 hr with CYP null bactosomes to IC50 for antiproliferative activity against human EJ138 cells preincubated for 1 hr with human CYP3A4 expressing bactosomes; format: functional; summary of the method: as §3
# EJ [10] = assay: Antiproliferative activity against human EJ138 cells assessed as inhibition of cell growth preincubated for 1 hr with human CYP1A1 expressing bactosomes measured after 96 hrs by MTT assay; format: functional, cell-based
# Summary of the method: (§4)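 Compound (50 μM) incubated 1 h at 37 °C with 20 pmol CYP bactosomes (CYP null, 1A1, 1A2, 1B1 or 3A4) in 2 mM NADPH, 1 mM MgCl₂, Tris-HCl pH 7.4. Metabolites were extracted with acetonitrile, centrifuged, and the supernatant dried and taken up in DMSO. EJ138 cells were exposed 96 h and growth read by MTT assay.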
# Cytochrome P450 1A1 [11] = molecular target: T1, Cytochrome P450 1A1; assay: Drug metabolism assessed as human CYP1A1 expressed in bactosomes assessed as metabolite M3 with m/z 339.1 formation measured after 1 hr by LC-MS analysis; format: ADME; conditions: recombinant enzyme
# Cytochrome P450 [12] = assay: Drug metabolism in human liver microsomes assessed as CYP-mediated metabolite M23 formation at 0.5 to 23.5 uM prewarmed for 5 mins followed by NADPH addition and measured after 30 mins by HPLC-fluorescence detector analysis; format: ADME; conditions: 35 min, dose 0.5-23.5 µM
# EJ [13] = assay: Potentiation factor, ratio of IC50 for antiproliferative activity against human EJ138 cells preincubated for 1 hr with CYP null bactosomes to IC50 for antiproliferative activity against human EJ138 cells preincubated for 1 hr with human CYP1A2 expressing bactosomes; format: functional; summary of the method: as §3
# [14] = Drug metabolism in Wistar rat liver microsomes assessed as CYP-mediated metabolite M23 formation at 0.5 to 23.5 uM prewarmed for 5 mins followed by NADPH addition and measured after 30 mins by HPLC-fluorescence detector analysis; format: ADME; conditions: 35 min, dose 0.5-23.5 µM
# EJ [15] = assay: Antiproliferative activity against human EJ138 cells assessed as inhibition of cell growth preincubated for 1 hr with human CYP3A4 expressing bactosomes measured after 96 hrs by MTT assay; format: functional, cell-based; summary of the method: as §4
# Cytochrome P450 1A2 = molecular target: T2, Cytochrome P450 1A2 (Homo sapiens, UniProt P05177); assay: Drug metabolism assessed as human CYP1A2 expressed in bactosomes assessed as (3-(chloromethyl)-6-hydroxyindolin-1-yl)(5-methoxy-1H-indol-2-yl)methanone formation measured after 1 hr by LC-MS analysis; format: ADME; conditions: recombinant enzyme
# T2 sequence (P05177 whole entry): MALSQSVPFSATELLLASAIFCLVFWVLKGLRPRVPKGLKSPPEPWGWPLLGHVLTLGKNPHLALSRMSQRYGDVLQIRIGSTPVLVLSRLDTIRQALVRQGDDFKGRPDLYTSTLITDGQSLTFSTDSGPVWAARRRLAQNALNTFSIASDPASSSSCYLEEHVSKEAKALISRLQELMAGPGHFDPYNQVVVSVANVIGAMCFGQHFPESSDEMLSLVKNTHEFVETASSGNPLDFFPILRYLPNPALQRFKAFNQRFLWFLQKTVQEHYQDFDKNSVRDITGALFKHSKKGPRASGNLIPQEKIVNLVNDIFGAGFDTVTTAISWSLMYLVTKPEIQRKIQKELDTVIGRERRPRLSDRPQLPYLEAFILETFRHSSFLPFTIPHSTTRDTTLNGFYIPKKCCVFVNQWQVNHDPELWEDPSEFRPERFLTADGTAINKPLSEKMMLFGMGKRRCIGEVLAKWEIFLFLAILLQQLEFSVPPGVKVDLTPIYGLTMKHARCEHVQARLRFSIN
# Cytochrome P450 1A1 [16] = molecular target: T1, Cytochrome P450 1A1; assay: Drug metabolism assessed as recombinant human CYP1A1-mediated metabolite M4 with m/z 327.1 formation at 50 uM incubated for 1 hr in presence of reconstituted protein system by LC-MS analysis; format: ADME; conditions: recombinant enzyme; summary of the method: as §2
# [17] = Drug metabolism in Wistar rat liver microsomes assessed as CYP-mediated metabolite M22 formation at 0.5 to 23.5 uM prewarmed for 5 mins followed by NADPH addition and measured after 30 mins by HPLC-fluorescence detector analysis; format: ADME; conditions: 35 min, dose 0.5-23.5 µM
# EJ [18] = assay: Antiproliferative activity against human EJ138 cells assessed as inhibition of cell growth preincubated for 1 hr with human CYP1A2 expressing bactosomes measured after 96 hrs by MTT assay; format: functional, cell-based; summary of the method: as §4
# EJ [19] = assay: Potentiation factor, ratio of IC50 for antiproliferative activity against human EJ138 cells preincubated for 1 hr with CYP null bactosomes to IC50 for antiproliferative activity against human EJ138 cells preincubated for 1 hr with human CYP1A1 expressing bactosomes; format: functional; summary of the method: as §3
# Cytochrome P450 1A1 [20] = molecular target: T1, Cytochrome P450 1A1; assay: Drug metabolism assessed as human CYP1A1 expressed in bactosomes assessed as (3-(chloromethyl)-6-hydroxyindolin-1-yl)(5-methoxy-1H-indol-2-yl)methanone formation measured after 1 hr by LC-MS analysis; format: ADME; conditions: recombinant enzyme
# Cytochrome P450 [21] = assay: Drug metabolism in human liver microsomes assessed as CYP-mediated metabolite M22 formation at 0.5 to 23.5 uM prewarmed for 5 mins followed by NADPH addition and measured after 30 mins by HPLC-fluorescence detector analysis; format: ADME; conditions: 35 min, dose 0.5-23.5 µM
# Cytochrome P450 1A1 [22] = molecular target: T1, Cytochrome P450 1A1; assay: Drug metabolism assessed as recombinant human CYP1A1-mediated metabolite M6 with m/z 373.1 formation at 50 uM incubated for 1 hr in presence of reconstituted protein system by LC-MS analysis; format: ADME; conditions: recombinant enzyme; summary of the method: as §2
# Cytochrome P450 1A1 [23] = molecular target: T1, Cytochrome P450 1A1; assay: Drug metabolism assessed as recombinant human CYP1A1-mediated metabolite M2 with m/z 357.1 formation at 50 uM incubated for 1 hr in presence of reconstituted protein system by LC-MS analysis; format: ADME; conditions: recombinant enzyme; summary of the method: as §2
# EJ [24] = assay: Antiproliferative activity against human EJ138 cells assessed as inhibition of cell growth preincubated for 1 hr with CYP null bactosomes measured after 96 hrs by MTT assay; format: functional, cell-based; summary of the method: as §4
# Cytochrome P450 1A1 [25] = molecular target: T1, Cytochrome P450 1A1; assay: Drug metabolism assessed as recombinant human CYP1A1-mediated metabolite M3 with m/z 339.1 formation at 50 uM incubated for 1 hr in presence of reconstituted protein system by LC-MS analysis; format: ADME; conditions: recombinant enzyme; summary of the method: as §2
# [26] = Selectivity ratio of IC50 for antiproliferative activity against wild type chinese hamster CHO cells deficit in CYPs to IC50 for antiproliferative activity against chinese hamster CHO cells transfected with CYP1A1 by MTT assay; format: functional, Cricetulus griseus
# Summary of the method: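 CHO wild-type and CYP1A1-transfected CHO cells were grown in DMEM at 37 °C, 5% CO₂. Compounds from DMSO stocks were tested at 0.001–100 μM, final DMSO ≤0.1%, for 96 h, then MTT. Ratio = CHOwt IC₅₀ / CHO1A1 IC₅₀; IC₅₀ values are mean ± SD of at least three independent assays.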
# EJ [27] = assay: Antiproliferative activity against human EJ138 cells assessed as inhibition of cell growth preincubated for 1 hr with human CYP1B1 expressing bactosomes measured after 96 hrs by MTT assay; format: functional, cell-based; summary of the method: as §4
structure (smiles),measurement,setting,value
CC(C)(C)OC(=O)N1CC(CCl)c2ccc(O)cc21 (stereo not drawn),IC50,CHO [1],7.3 µM
same,IC50,RT-112,11.1 µM
same,IC50,EJ [2],8.1 µM
same,IC50,CHO [3],6.5 µM
COc1ccc2[nH]c(C(=O)N3CC(CCl)c4ccccc43)cc2c1 (stereo not drawn),Drug metabolism,[4],Metabolite_Detected
same,Drug metabolism,Cytochrome P450 1A1 [5],Metabolite_Detected
same,Ratio IC50,EJ [6],1.3
same,Drug metabolism,Cytochrome P450 [7],Metabolite_Detected
same,Drug metabolism,Cytochrome P450 1A1 [8],Metabolite_Detected
same,Ratio IC50,EJ [9],0.9
same,IC50,EJ [10],2.5 µM
same,IC50,CHO [1],11.4 µM
same,IC50,RT-112,8.04 µM
same,Drug metabolism,Cytochrome P450 1A1 [11],Metabolite_Detected
same,Drug metabolism,Cytochrome P450 [12],Metabolite_Detected
same,Ratio IC50,EJ [13],9.1
same,Drug metabolism,[14],Metabolite_Detected
same,IC50,EJ [15],19.8 µM
same,Drug metabolism,Cytochrome P450 1A2,Metabolite_Notdetected
same,Drug metabolism,Cytochrome P450 1A1 [16],Metabolite_Detected
same,Drug metabolism,[17],Metabolite_Detected
same,IC50,EJ [18],1.9 µM
same,Ratio IC50,EJ [19],6.9
same,Drug metabolism,Cytochrome P450 1A1 [20],Metabolite_Notdetected
same,Drug metabolism,Cytochrome P450 [21],Metabolite_Detected
same,IC50,EJ [2],15 µM
same,Drug metabolism,Cytochrome P450 1A1 [22],Metabolite_Detected
same,IC50,CHO [3],1.2 µM
same,Drug metabolism,Cytochrome P450 1A1 [23],Metabolite_Detected
same,IC50,EJ [24],17.2 µM
same,Drug metabolism,Cytochrome P450 1A1 [25],Metabolite_Detected
same,Ratio IC50,[26],10
same,IC50,EJ [27],13.5 µM
